Molecules are shown by their SMILES. The source made the active and inactive calls. The rule behind the calls is not given here.

A word on the Ki: it is a dissociation constant, usually derived from enzyme kinetics or from competition with a known ligand. Read a high Ki as weaker binding.

One assay deals with T1, Signal transducer and activator of transcription 3 (Homo sapiens, UniProt P40763). Briefly: Inhibition of SH2 domain of Stat3 constitutive phosphorylation at Tyr705 in human MDA-MB-468 cells at 0.1 uM after 2 hrs by Western blotting. It is filed as cell-based. A digest of the protocol: (§1)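 MDA-MB-468 cells (4×10^5/well, DMEM 10% FCS, overnight) given prodrug from freshly made 10 mM DMSO stock for 2 h. Lysates in Hepes pH 7.4 Triton buffer with phosphatase/protease inhibitors; 12 μg protein on 8% SDS-PAGE, PVDF, probed for pStat3 Y705 by ECL, then stripped and reprobed for total Stat3.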
T1 sequence (P40763 whole entry, the tested form may be a part): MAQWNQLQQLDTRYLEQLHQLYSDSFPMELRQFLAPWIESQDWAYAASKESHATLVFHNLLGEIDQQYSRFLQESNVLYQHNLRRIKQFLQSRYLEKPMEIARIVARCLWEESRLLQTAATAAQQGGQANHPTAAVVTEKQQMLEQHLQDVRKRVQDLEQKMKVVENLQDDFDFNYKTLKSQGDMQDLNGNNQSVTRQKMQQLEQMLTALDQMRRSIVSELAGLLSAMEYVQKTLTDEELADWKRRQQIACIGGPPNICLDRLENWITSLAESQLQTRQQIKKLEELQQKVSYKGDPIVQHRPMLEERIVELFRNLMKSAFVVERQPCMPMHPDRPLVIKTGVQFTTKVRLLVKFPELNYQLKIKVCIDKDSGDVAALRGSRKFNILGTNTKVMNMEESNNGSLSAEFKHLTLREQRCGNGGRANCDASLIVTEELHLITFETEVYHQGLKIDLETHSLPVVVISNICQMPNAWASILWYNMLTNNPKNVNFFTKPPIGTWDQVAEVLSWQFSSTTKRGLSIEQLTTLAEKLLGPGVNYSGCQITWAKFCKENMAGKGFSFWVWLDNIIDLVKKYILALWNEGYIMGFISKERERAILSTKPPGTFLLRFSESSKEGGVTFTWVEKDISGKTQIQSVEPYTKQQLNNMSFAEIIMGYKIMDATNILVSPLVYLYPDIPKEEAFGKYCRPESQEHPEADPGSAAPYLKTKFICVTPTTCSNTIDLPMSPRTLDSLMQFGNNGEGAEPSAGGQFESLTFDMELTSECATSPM
On the technique in general: A western blot detects proteins with antibodies after separation by electrophoresis.
For `C[C@H](CCC(N)=O)NC(=O)[C@@H]1Cc2cccc3c2N1C(=O)[C@@H](NC(=O)/C=C/c1ccc(C(F)(F)P(=O)(OCOC(=O)C(C)(C)C)OCOC(=O)C(C)(C)C)cc1)CC3`, the inhibition result is “Active”.

For a further assay, the target named is T1, Signal transducer and activator of transcription 3. Briefly: Inhibition of SH2 domain of Stat3 constitutive phosphorylation at Tyr705 in human MDA-MB-468 cells at 0.5 uM after 2 hrs by Western blotting. It is filed as cell-based. In short, it runs like this: as §1
Regarding `C[C@H](CCC(N)=O)NC(=O)[C@@H]1Cc2cccc3c2N1C(=O)[C@@H](NC(=O)/C=C/c1ccc(C(F)(F)P(=O)(OCOC(=O)C(C)(C)C)OCOC(=O)C(C)(C)C)cc1)CC3`, the inhibition entry is “Active”.

Another assay has the same target. Briefly: Inhibition of SH2 domain of Stat3 constitutive phosphorylation at Tyr705 in human MDA-MB-468 cells after 2 hrs by Western blotting. It is filed as cell-based. In short, it runs like this:
as §1
Regarding `C/C(=C\C(=O)N[C@H]1CCc2cccc3c2N(C1=O)[C@H](C(=O)N[C@@H](CCC(N)=O)C(=O)NCc1ccccc1)C3)c1ccc(C(F)(F)P(=O)(OCOC(=O)C(C)(C)C)OCOC(=O)C(C)(C)C)cc1`, the inhibition entry was “Dose-dependent effect”.

For the compound `CC(C)(C)C(=O)OCOP(=O)(OCOC(=O)C(C)(C)C)C(F)(F)c1ccc(/C=C/C(=O)N[C@H]2CCc3cccc4c3N(C2=O)[C@H](C(=O)N[C@@H](CCC(N)=O)C(=O)NCc2ccccc2)C4)cc1`, the inhibition entry was “Dose-dependent effect”.

A further assay has the same target. Briefly: Binding affinity to SH2 domain of Stat3 by fluorescence polarization assay. In short, it runs like this: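 Recombinant Stat3, expressed and purified, tested against phosphopeptides and peptidomimetics in a fluorescence polarization competition assay. Affinity is reported as an inhibition constant (K_I).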
Turning to `CCCC[C@H](NC(=O)/C=C(\C)c1ccc(OP(=O)(O)O)cc1)C(=O)N1C[C@H]2C[C@H]2[C@H]1C(=O)NCCOC(N)=O`, the inhibitory constant (Ki) is 114 nM. In other words, the sub-micromolar range.

For the compound `CCCC[C@H](NC(=O)/C=C(\C)c1ccc(OP(=O)(O)O)cc1)C(=O)N1C[C@H]2C[C@H]2[C@H]1C(=O)N[C@@H](CCC(N)=O)C(=O)NCc1ccccc1`, the Ki turned out to be 33 nM. This Ki lies about 3.5-fold lower than the previous one.

In turn, `C/C(=C\C(=O)N[C@H]1CCc2cccc3c2N(C1=O)[C@H](C(=O)N[C@H](C)CCC(N)=O)C3)c1ccc(OP(=O)(O)O)cc1` registered an inhibitory constant (Ki) of 105 nM.

`C/C(=C\C(=O)N[C@H]1CCc2cccc3c2N(C1=O)[C@H](C(=O)N[C@@H](CCC(N)=O)C(=O)NCc1ccccc1)C3)c1ccc(OP(=O)(O)O)cc1` showed a Ki of 57 nM.

For `C/C(=C\C(=O)N[C@@H](CC(C)C)C(=O)N1C[C@H]2C[C@H]2[C@H]1C(=O)N[C@@H](CCC(N)=O)C(=O)NCc1ccccc1)c1ccc(OP(=O)(O)O)cc1`, the affinity corresponds to a Ki of 43 nM.

For the compound `C/C(=C\C(=O)N[C@@H](CC(C)C)C(=O)N1CCC[C@H]1C(=O)N[C@@H](CCC(N)=O)C(=O)NCc1ccccc1)c1ccc(OP(=O)(O)O)cc1`, the inhibitory constant (Ki) amounted to 66 nM. This Ki lies about 1.5-fold higher than the previous one.

`C/C(=C\C(=O)N[C@@H](CC(C)C)C(=O)N1CCC[C@H]1C(=O)NCCOC(N)=O)c1ccc(OP(=O)(O)O)cc1` had a Ki of 203 nM.

Take `C/C(=C\C(=O)N[C@@H](CC(C)C)C(=O)N1C[C@H]2C[C@H]2[C@H]1C(=O)NCCNC(N)=O)c1ccc(OP(=O)(O)O)cc1`: the Ki came out at 39 nM. This Ki is about 5.2-fold lower than that of the compound before.

For `CCCC[C@H](NC(=O)/C=C(\C)c1ccc(OP(=O)(O)O)cc1)C(=O)N1C[C@H]2C[C@H]2[C@H]1C(=O)N[C@H](C)CCC(N)=O`, the inhibition constant (Ki) turned out to be 66 nM.

`CCCC[C@H](NC(=O)/C=C(\C)c1ccc(OP(=O)(O)O)cc1)C(=O)N1C[C@H]2C[C@H]2[C@H]1C(=O)NCCNC(N)=O` showed a Ki of 46 nM. The Ki values of the last two compounds are within 1.5-fold of each other.

As for `C/C(=C\C(=O)N[C@@H](CC(C)C)C(=O)N1C[C@H]2C[C@H]2[C@H]1C(=O)NCCOC(N)=O)c1ccc(OP(=O)(O)O)cc1`, the Ki turned out to be 193 nM.

`CCCC[C@H](NC(=O)/C=C/c1ccc(OP(=O)(O)O)cc1)C(=O)N1C[C@H]2C[C@H]2[C@H]1C(=O)N[C@@H](CCC(N)=O)C(=O)NCc1ccccc1` showed an inhibition constant (Ki) of 48 nM.

Turning to `C/C(=C\C(=O)N[C@H]1CCc2cccc3c2N(C1=O)[C@H](C(=O)NCCOC(N)=O)C3)c1ccc(OP(=O)(O)O)cc1`, the Ki amounted to 188 nM. This Ki lies about 3.9-fold higher than the previous one.

The compound `C/C(=C\C(=O)N[C@@H](CC(C)C)C(=O)N1C[C@H]2C[C@H]2[C@H]1C(=O)N[C@H](C)CCC(N)=O)c1ccc(OP(=O)(O)O)cc1` had a Ki of 83 nM.

In turn, `C/C(=C\C(=O)N[C@@H](CC(C)C)C(=O)N1CCC[C@H]1C(=O)N[C@H](C)CCC(N)=O)c1ccc(OP(=O)(O)O)cc1` had an inhibitory constant (Ki) of 144 nM.

Compound `C/C(=C\C(=O)N[C@@H](CC(C)C)C(=O)N1CCC[C@H]1C(=O)NCCNC(N)=O)c1ccc(OP(=O)(O)O)cc1` displayed an inhibitory constant (Ki) of 94 nM.

With `C/C(=C\C(=O)N[C@H]1CCc2cccc3c2N(C1=O)[C@H](C(=O)NCCNC(N)=O)C3)c1ccc(OP(=O)(O)O)cc1`, the Ki was 386 nM. This Ki lies about 4.1-fold higher than the previous one.

Values taken from ChEMBL document CHEMBL1773023, “Potent and selective phosphopeptide mimetic prodrugs targeted to the Src homology 2 (SH2) domain of signal transducer and activator of transcription 3” (J Med Chem, 2011).
